ChEMBL document CHEMBL1122960, “Acyclic analogues of 2'-deoxynucleosides related to 9-[(1,3-dihydroxy-2-propoxy)methyl]guanine as potential antiviral agents” (1985)

Assays:
Format in all cases: functional
Vero = assay: Antiviral activity was determined in plaque reduction assay in vero cells against HSV-1 F strain; conditions: Chlorocebus sabaeus, read-out: ID50 (the source's name)
Procedure, shortened: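 Vero cells were infected with HSV-1 (F strain) and then treated with the nucleoside analogue. ID50 is the dose giving a 50% reduction in plaque number relative to untreated controls.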

Mus musculus [1] = assay: Effect of oral treatment on HSV-2 encephalitis infection in mice and mean survival time was reported at a dose 10 mg/kg
Procedure, shortened: (§1)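 Female Swiss-Webster mice, about 20 g, were infected intraperitoneally with 5 × 10⁴ PFU HSV-2 (strain G), roughly ten LD50. Drug was given orally once daily for 4 days, beginning 24 h after infection, with a placebo group included. Read-outs were survivors/total and mean survival time in days.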

Mus musculus [2] = assay: Effect of oral treatment on HSV-2 encephalitis infection in mice and mean survival time was reported at a dose 20 mg/kg; procedure, shortened: as §1
Mus musculus [3] = assay: Effect of oral treatment on HSV-2 encephalitis infection in mice and mean survival time was reported at a dose 5 mg/kg; procedure, shortened: as §1
Mus musculus [4] = assay: Effect of oral treatment on HSV-2 encephalitis infection in mice and survivors/total was reported at a dose 10 mg/kg; 5/20; procedure, shortened: as §1
Mus musculus [5] = assay: Effect of oral treatment on HSV-2 encephalitis infection in mice and survivors/total was reported at a dose 20 mg/kg; 8/20; procedure, shortened: as §1
Mus musculus [6] = assay: Effect of oral treatment on HSV-2 encephalitis infection in mice and survivors/total was reported at a dose 5 mg/kg; 8/20; procedure, shortened: as §1
Mus musculus [7] = assay: Effect of oral treatment on HSV-2 encephalitis infection in mice and mean survival time was reported at a dose 40 mg/kg; procedure, shortened: as §1
Mus musculus [8] = assay: Effect of oral treatment on HSV-2 encephalitis infection in mice and survivors/total was reported at a dose 10 mg/kg; 4/20; procedure, shortened: as §1
Mus musculus [9] = assay: Effect of oral treatment on HSV-2 encephalitis infection in mice and survivors/total was reported at a dose 20 mg/kg; 5/20; procedure, shortened: as §1
Mus musculus [10] = assay: Effect of oral treatment on HSV-2 encephalitis infection in mice and survivors/total was reported at a dose 40 mg/kg; 7/20; procedure, shortened: as §1

Row | SMILES | IC50 (Vero) [µM] | other results
1 | Nc1ccn(COC(CO)CO)c(=O)n1 | > 100 | 
2 | Nc1nc2c(ncn2COC(CO)CO)c(=O)[nH]1 [GANCICLOVIR] | 0.2 | Survival time (Mus musculus [1]): 10.9 days; Survival time (Mus musculus [2]): 13.8 days; Survival time (Mus musculus [3]): 9.9 days; Survival (Mus musculus [4]): 5; Survival (Mus musculus [5]): 8; Survival (Mus musculus [6]): 8
3 | Nc1nc(S)c2ncn(COC(CO)CO)c2n1 | 9 | 
4 | O=c1[nH]c(=O)n(COC(CO)CO)cc1Br | > 100 | 
5 | O=c1ccn(COC(CO)CO)c(=O)[nH]1 | > 100 | 
6 | Nc1nc(=O)ccn1COC(CO)CO | > 100 | 
7 | Nc1ncnc2c1ncn2COC(CO)CO | > 100 | 
8 | Nc1ncc2ncn(COC(CO)CO)c2n1 | 16 | 
9 | Nc1nc(N)c2ncn(COC(CO)CO)c2n1 | 3.3 | Survival time (Mus musculus [1]): 10.8 days; Survival time (Mus musculus [2]): 10.9 days; Survival time (Mus musculus [7]): 11.5 days; Survival (Mus musculus [8]): 4; Survival (Mus musculus [9]): 5; Survival (Mus musculus [10]): 7
10 | Nc1nc(=O)n(COC(CO)CO)cc1F | > 100 | 
11 | Nc1nc2c(ncn2COCCO)c(=O)[nH]1 [ACYCLOVIR] | 0.5 | 
12 | Cc1cn(COC(CO)CO)c(=O)[nH]c1=O | > 100 | 
13 | O=c1[nH]c(=O)n(COC(CO)CO)cc1F | > 100 | 
